Data on 55 compounds can be found in PubChem BioAssay AID449761 (Broad Institute, 2010).

Results filed as inconclusive are left out. The source made the active and inactive calls.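 Rule for the calls: active = compounds raising caspase signal with fitted AC50 no more than tenfold above the top tested dose; inconclusive = flat curve at 30 to 70% activity, or unusable fit; inactive = the rest.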 Some results are limits rather than exact numbers.

This assay concerns MEF WT non-primed, caspase-Glo luminescence, 3 h. Nature of the assay: caspase activation in non-primed cells, dose response, counter-screen for Bcl2-A1 inhibitor project, cell-based, caspase-Glo luminescence, 3 h (AID 449761). Put shortly: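 Technique: CaspaseGlo luminescence | Material: Non-primed wild-type MEF cells | Quantity: 2500 cells/well | Times: 3 h compound at 37 °C, 1 h detection at room temperature | Dosing: 100 nL compound added per well by pin transfer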
On the technique in general: A counterscreen serves to expose hits that act by an unwanted route or on another target.
Regarding `CC(C)(C)c1ccc2c(c1)OC(C(=O)N/N=C\c1ccc[nH]1)CO2` (stereo not given), the AC50 is > 35 µM (inactive). As to `COc1ccccc1C(=O)Nc1ccnn1C1CCN(Cc2cn(C)c3ccccc23)CC1`, the AC50 is > 35 µM (inactive). As for `N#CC(C#N)=C1C=CC=CN1/C(=C\c1ccccc1Cl)C(=O)c1ccccc1`, the figure is 5.01 µM. Take `CCC1CCCCN1S(=O)(=O)c1ccc(NC(=O)c2nc(S(C)(=O)=O)ncc2Cl)cc1` (stereo not given): the AC50 was 4.2 µM. As for `COc1cc(CN2CCN(c3cc(C)ccc3C)CC2)ccc1O`, the figure is > 35 µM (inactive). Turning to `CC(C)(C)C1CCc2onc(C(=O)Nc3cccc(O)c3)c2C1` (stereo not given), the AC50 is > 35 µM (inactive). As for `CC(=O)Nc1ncnc2c1c(-c1ccc(Cl)cc1)nn2C(C)(C)C`, the figure is > 35 µM (inactive); as for `Oc1[nH]c2ccc(Br)cc2c1N=NC(=S)Nc1ccc(F)cc1`, > 35 µM (inactive); as for `COc1ccc(C=C2C=C(C(C)(C)C)C(=O)C(C(C)(C)C)=C2)cc1OC`, 2.98 µM. As for `Cc1ccc(CS(=O)(=O)c2ncc(Cl)c(C(=O)Nc3nnc(C(C)C)s3)n2)cc1`, the figure is > 35 µM (inactive). Next, `COc1ccc(S(=O)(=O)N2CC(O)CC2C(=O)OCC(=O)Nc2ccc(Cl)cn2)cc1` (stereo not given): > 35 µM (inactive).

As to `Cc1ccc(NC(=S)NC(NC(=O)Cc2cccc3ccccc23)C(Cl)(Cl)Cl)cc1` (stereo not given), the AC50 is 22.9 µM. As for `Cc1ccc2c(c1)C(=O)C(=O)N2Cc1ccc(Br)cc1`, the figure is > 35 µM (inactive); as for `CCc1ccc2nc(N(CCCN(C)C)C(=O)c3ccc(S(=O)(=O)N4CCc5ccccc5C4)cc3)sc2c1`, > 35 µM (inactive). Next, `O=C(c1ccc(COc2ccc3ccccc3c2)o1)N1N=C(C(F)F)CC1(O)C(F)F` (stereo not given): > 35 µM (inactive).

With `Cc1ccc(-c2nc(NC(=O)c3nn(C)cc3[N+](=O)[O-])sc2C)cc1C`, the AC50 was 5.21 µM.

As to `COc1ccc(OC)c2sc(N(CCCN(C)C)C(=O)c3ccc(S(=O)(=O)N4CCc5ccccc5C4)cc3)nc12`, the AC50 is > 35 µM (inactive).

Regarding `CCOC(=O)N1C(=O)[C@@](c2ccc(Cl)cc2)(C(C)C)N1C(=O)OCC`, the AC50 was > 35 µM (inactive).

In the case of `CCn1c(Cl)c(C=O)s/c1=N\S(=O)(=O)c1ccccc1`, the AC50 is > 35 µM (inactive).

Regarding `O=C(NCc1ccccc1Cl)c1cccc2c1C(=O)c1ccc(-c3ccc(OC(F)(F)F)cc3)cc1S2(=O)=O`, the AC50 was > 35 µM (inactive). Consider `CC(=O)[C@]1(O)Cc2c(O)c3c(c(O)c2[C@@H](O[C@H]2C[C@H](N)[C@H](O)[C@H](C)O2)C1)C(=O)c1ccccc1C3=O`, for which the AC50 was > 35 µM (inactive). Next, `CCOc1cc(/C=C\[N+](=O)[O-])ccc1OCC(=O)Nc1ccccc1C`: 5.27 µM.

As for `O=C(Nc1ccc2oc(-c3cccc(F)c3)nc2c1)c1ccccc1F`, the AC50 is > 35 µM (inactive).

As for `Cc1ccc(N(Cc2cc(=O)[nH]c3ccccc23)C(=O)CCl)cc1`, the AC50 was > 35 µM (inactive).

For the compound `COc1ccc(-c2ccc3c(c2)S(=O)(=O)c2cccc(C(=O)NC[C@@H]4CCCO4)c2C3=O)cc1OC`, the AC50 is > 35 µM (inactive).

As to `COc1ccccc1-c1cc(C(F)(F)F)nc(S(=O)(=O)CCCC(=O)NC(C)C)n1`, the AC50 was 25.8 µM. Next, `COc1cc(C2CC(c3cccs3)=NN2C(=O)CCl)ccc1OC(F)F` (stereo not given): 32.9 µM; `CC(=O)OC(C)(C)/C=C/C(=O)C(C)(O)C1[C@H](O)C[C@@]2(C)C3CC=C4C(CC[C@@H](O)C4(C)C)[C@]3(CO)C(=O)C[C@]12C` (stereo not given in full): > 35 µM (inactive). Regarding `CCc1ccccc1NC(=O)C(CC)Sc1nc2cc3c(cc2c(=O)n1Cc1ccco1)OCO3` (stereo not given), the AC50 is > 35 µM (inactive). Turning to `C=C1/C=C(\C)[C@](C)(O)C[C@H](O)CC(=O)[C@H](O)[C@@H](O)[C@H](C)C[C@H](C)OC(=O)/C(C)=C/CC/C=C/[C@@H]2O[C@H]2C[C@H](C)C1`, the AC50 is > 35 µM (inactive). As for `CCS(=O)(=O)c1ncc(Cl)c(C(=O)Nc2ccc(S(=O)(=O)N3CCC(C)CC3)cc2)n1`, the AC50 is > 35 µM (inactive). As to `O=C(N=Nc1c(O)[nH]c2ccc([N+](=O)[O-])cc12)c1cc(-c2ccccc2Cl)nc2ccccc12`, the AC50 was > 35 µM (inactive). As for `Cc1ccc(C=C2C(Cl)=C(Cl)C(Cl)=C2Cl)cc1`, the figure is 5.72 µM. Next, `COc1ccc2c(c1)CCc1c(C(=O)Nc3cc(C)n(Cc4ccc(Cl)cc4)n3)noc1-2`: 14.2 µM; `O=C(/C=C/c1ccc(F)cc1)NC(=S)Nc1ccccc1C(=O)NC1CCCCC1`: > 35 µM (inactive); `Cc1cccc(Nc2nc(N)c([N+](=O)[O-])c(N3CCCC(C)C3)n2)c1` (stereo not given): > 35 µM (inactive). With `Cc1cc(C)cc(NC(=O)/C(C#N)=C/c2cn(CC(=O)NCc3ccco3)c3ccccc23)c1`, the AC50 was 8.84 µM. Turning to `CCOC(=O)/C(=C\c1ccc([N+](=O)[O-])cc1)C(=O)c1cc(C(C)=O)c(Nc2ccccc2)s1`, the AC50 is 1.46 µM.

As to `COc1cc(/C=C2/C(=N)N3C=CSC3=NC2=O)ccc1OCCCOc1cc(C)ccc1C`, the AC50 was 22.4 µM. With `CN(C)CCCN(C(=O)c1cc2cc([N+](=O)[O-])ccc2s1)c1nc2cc3c(cc2s1)OCCO3`, the AC50 is > 35 µM (inactive).

Turning to `Cc1cc(C(=O)CCl)c(C)n1CCc1ccc(Cl)cc1`, the AC50 was > 35 µM (inactive). Take `CCOC(=O)C1=C(c2ccccc2)O/C(=C(/C#N)C(F)(F)F)S1`: the AC50 is > 35 µM (inactive). Turning to `COc1ccc(-c2cc3ccccc3oc2=O)cc1NC(=S)NC(=O)c1ccc2c(c1)OCCO2`, the AC50 is 5.96 µM. Next, `Clc1ccccc1CN(Cc1ccccc1)c1ncnc2nc[nH]c12`: > 35 µM (inactive). As for `CC(C)N=c1scc(-c2ccco2)n1/N=C/c1ccc(O)c(O)c1`, the figure is > 35 µM (inactive); as for `CC1=NNC(=O)/C1=C\c1cn(-c2ccccc2)nc1-c1ccccc1`, 11.3 µM; as for `COc1ccc(-c2nc(NC(=O)c3n[nH]c(=O)c4ccccc34)sc2C)cc1`, > 35 µM (inactive). Next, `Cc1ccc2c(c1)c(C1=c3ccccc3=NC1=O)c(O)n2C`: > 35 µM (inactive); `CCCCC1CCC(C(=O)N(CC(C)C)c2c(N)n(Cc3ccccc3)c(=O)[nH]c2=O)CC1` (stereo not given): 8 µM; `COc1ccc(-c2oc(=O)c3cc(OC)c(OC)cc3c2/C=C/c2cccc([N+](=O)[O-])c2)cc1`: > 35 µM (inactive).

Take `Cc1cccc(C)c1NC(=O)C(Cl)C(=O)c1ccccc1` (stereo not given): the AC50 was > 35 µM (inactive). As for `CCSc1nnc(NC(=O)c2nc(S(=O)(=O)Cc3ccc(F)cc3)ncc2Cl)s1`, the figure is > 35 µM (inactive). For `COc1ccc(-c2ccc3c(c2)S(=O)(=O)c2cccc(C(=O)NCc4cccc(OC(F)(F)F)c4)c2C3=O)cc1OC`, the AC50 is 8.54 µM. As for `O=C(Nc1ccc([N+](=O)[O-])cc1)C(Cc1ccccc1)N1C(=O)c2cccc3cccc(c23)C1=O` (stereo not given), the figure is > 35 µM (inactive); as for `CCc1nnc(NC(=O)c2nc(S(=O)(=O)Cc3ccccc3)ncc2Cl)s1`, > 35 µM (inactive).

In general, AC50 refers to the concentration giving half of the maximal activity seen.
